Results as given in ChEMBL document CHEMBL4028886 (J Med Chem, 2017).
pIC50: −log10 of the molar value.

Columns and labels:
[1] = biological target: Sodium-dependent serotonin transporter (Homo sapiens, UniProt P31645); assay: Inhibition of re-uptake of [3H]-5-HT at human SERT expressed in HEK293 cells preincubated for 5 mins followed by [3H]-dopamine addition measured after 1 min by liquid scintillation counting; type: cell-based; details: hek293
[2] = biological target: Sodium-dependent dopamine transporter (Homo sapiens, UniProt Q01959); assay: Inhibition of re-uptake of [3H]-dopamine at human DAT expressed in HEK293 cells preincubated for 5 mins followed by [3H]-dopamine addition measured after 1 min by liquid scintillation counting; type: cell-based; details: read-out: IC50
Outline: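 HEK293 cells stably expressing human DAT or NET, seeded on PDL-coated plates 24 h before. Preincubated 5 min in Krebs–HEPES buffer pH 7.3 with compound at 0.001 μM to 1 mM (DMSO stock diluted in buffer). Substrate then added: 0.2 μM [3H]dopamine for DAT, 1 min; 0.05 μM [3H]MPP+ for NET, 3 min. Room temperature. Uptake stopped with ice-cold buffer. Cells lysed in 1% SDS and counted by scintillation. Unspecific uptake defined with 10 μM mazindol. IC50 by nonlinear regression.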

[3] = tested on: Rattus norvegicus; assay: Neurotoxicity in Sprague-Dawley rat assessed as effect on total distance traveled at 10 mg/kg, ip administered 30 mins prior to test by open field test relative to control; type: toxicity, organism-based; details: in vivo, 0.5 h
Outline: (§1)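 Male Sprague–Dawley rats, 10 per group, given 10 mg/kg ip daily for 10 days and 30 min before each test. DMSO vehicle group as control. Open field arena 100 × 100 cm with 40 cm walls. Animals video-tracked for 10 min.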

[4] = tested on: Rattus norvegicus; assay: Neurotoxicity in Sprague-Dawley rat assessed as effect on local movements at 10 mg/kg, ip administered 30 mins prior to test by open field test relative to control; type: toxicity, organism-based; details: in vivo, 0.5 h; outline: as §1
[5] = tested on: Rattus norvegicus; assay: Neurotoxicity in Sprague-Dawley rat assessed as effect on average velocity at 10 mg/kg, ip administered 30 mins prior to test by open field test relative to control; type: toxicity, organism-based; details: in vivo, 0.5 h; outline: as §1
[6] = tested on: Rattus norvegicus; assay: Neurotoxicity in Sprague-Dawley rat assessed as effect on frequency of spontaneous changes of direction at 10 mg/kg, ip administered 30 mins prior to test by open field test; type: toxicity, organism-based; details: in vivo, 0.5 h; outline: as §1
[7] = tested on: Rattus norvegicus; assay: Neurotoxicity in Sprague-Dawley rat assessed as effect on time spent in closed arm at 10 mg/kg, ip administered 30 mins prior to test by elevated plus maze test relative to control; type: toxicity, organism-based; details: in vivo, 0.5 h
Outline: (§2)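 Male Sprague–Dawley rats, 10 per group, dosed 10 mg/kg ip daily for 10 days and 30 min before testing. DMSO vehicle controls. Elevated plus maze, rats placed centrally and video-tracked. Recorded: time in closed and open arms, arm entries, path length.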

[8] = tested on: Rattus norvegicus; assay: Neurotoxicity in Sprague-Dawley rat assessed as effect on resting time at 10 mg/kg, ip administered 30 mins prior to test by elevated plus maze test relative to control; type: toxicity, organism-based; details: in vivo, 0.5 h; outline: as §2
[9] = tested on: Rattus norvegicus; assay: Neurotoxicity in Sprague-Dawley rat assessed as transfer arousal score at 10 mg/kg, ip administered 30 mins prior to test (reference value: 3.1 +/- 0.3162); type: toxicity, organism-based; details: in vivo, 0.5 h
[10] = tested on: Rattus norvegicus; assay: Neurotoxicity in Sprague-Dawley rat assessed as piloerection score at 10 mg/kg, ip administered 30 mins prior to test (reference value: 2.1 +/- 0.3162); type: toxicity, organism-based; details: in vivo, 0.5 h
[11] = tested on: Rattus norvegicus; assay: Neurotoxicity in Sprague-Dawley rat assessed as touch escape score at 10 mg/kg, ip administered 30 mins prior to test (reference value: 1.2 +/- 1.033); type: toxicity, organism-based; details: in vivo, 0.5 h
[12] = tested on: Rattus norvegicus; assay: Neurotoxicity in Sprague-Dawley rat assessed as tail pinch score at 10 mg/kg, ip administered 30 mins prior to test (reference value: 0.8 +/- 0.788); type: toxicity, organism-based; details: in vivo, 0.5 h

Sodium-dependent dopamine transporter, sequence (Q01959 whole entry): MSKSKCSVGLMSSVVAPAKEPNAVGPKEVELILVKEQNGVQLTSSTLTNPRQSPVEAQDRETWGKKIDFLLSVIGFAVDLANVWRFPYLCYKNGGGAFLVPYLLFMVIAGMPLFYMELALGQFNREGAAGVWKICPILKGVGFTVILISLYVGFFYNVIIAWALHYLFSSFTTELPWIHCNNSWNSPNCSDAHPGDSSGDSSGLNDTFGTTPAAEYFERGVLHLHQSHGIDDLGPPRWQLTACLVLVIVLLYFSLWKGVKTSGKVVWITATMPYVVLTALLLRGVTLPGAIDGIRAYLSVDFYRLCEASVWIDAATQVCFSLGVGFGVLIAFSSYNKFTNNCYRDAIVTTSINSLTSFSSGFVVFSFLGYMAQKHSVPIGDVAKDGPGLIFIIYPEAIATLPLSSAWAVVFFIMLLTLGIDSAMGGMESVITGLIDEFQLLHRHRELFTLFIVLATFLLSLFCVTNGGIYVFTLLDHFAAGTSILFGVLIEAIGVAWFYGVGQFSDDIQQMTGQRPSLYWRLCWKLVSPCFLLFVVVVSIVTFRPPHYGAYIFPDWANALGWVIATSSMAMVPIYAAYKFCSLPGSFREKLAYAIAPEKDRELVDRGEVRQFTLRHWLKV
Sodium-dependent serotonin transporter, sequence (P31645 whole entry): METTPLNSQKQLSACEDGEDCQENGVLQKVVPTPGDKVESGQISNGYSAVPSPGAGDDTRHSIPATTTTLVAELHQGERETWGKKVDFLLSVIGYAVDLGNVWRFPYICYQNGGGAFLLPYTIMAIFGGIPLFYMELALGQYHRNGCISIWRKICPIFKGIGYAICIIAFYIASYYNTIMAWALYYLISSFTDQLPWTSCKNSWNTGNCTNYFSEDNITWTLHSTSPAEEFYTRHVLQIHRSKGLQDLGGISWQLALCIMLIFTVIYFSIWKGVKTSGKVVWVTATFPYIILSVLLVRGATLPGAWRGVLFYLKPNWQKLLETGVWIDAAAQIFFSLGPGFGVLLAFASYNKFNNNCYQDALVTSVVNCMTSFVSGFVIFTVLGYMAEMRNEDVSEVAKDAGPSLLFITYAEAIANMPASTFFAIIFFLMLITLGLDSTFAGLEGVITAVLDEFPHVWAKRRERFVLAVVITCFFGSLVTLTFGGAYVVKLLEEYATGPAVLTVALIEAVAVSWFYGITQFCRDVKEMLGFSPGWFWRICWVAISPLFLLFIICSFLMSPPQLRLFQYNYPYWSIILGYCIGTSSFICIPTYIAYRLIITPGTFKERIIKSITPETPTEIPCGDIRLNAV

SMILES: [O-][S+](Cc1cccs1)C(c1ccccc1)c1ccccc1 (configuration not stated)
- IC50 [1]: Not Active
- pIC50 [2]: 5.85
- Activity [3]: Non-Toxic
- Activity [4]: Non-Toxic
- Activity [5]: Non-Toxic
- Activity [6]: Non-Toxic
- Activity [7]: Non-Toxic
- Activity [8]: Non-Toxic
- Activity [9]: 3.2
- Activity [10]: 2.2
- Activity [11]: 1.2
- Activity [12]: 0.9
